Laboratory results published in ChEMBL document CHEMBL1772996, “Bioactive constituents from the roots of Panax japonicus var. major and development of a LC-MS/MS method for distinguishing between natural and artifactual compounds” (J Nat Prod, 2011).
pIC50: −log10 of the molar value. Values after ≈ are worked out from the molar mass of the structure shown. Active and inactive are the calls of the source. The calls are words filed in the database; no cut-off is given here.

Experiments:
[1] = test system: A549; test: Cytotoxicity against human A549 cells assessed as growth inhibition after 3 days by sulforhodamine B assay; assay type: functional, cell-based
[2] = test system: DU-145; test: Cytotoxicity against human DU145 cells assessed as growth inhibition after 3 days by sulforhodamine B assay; assay type: functional
[3] = test system: KB; test: Cytotoxicity against human KB cells assessed as growth inhibition after 3 days by sulforhodamine B assay; assay type: functional
[4] = test system: Neutrophil; test: Inhibition of fMLP/CB-stimulated superoxide anion generation in human neutrophils; assay type: functional, cell-based
Outline: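 Isolated human neutrophils (dextran sedimentation, Ficoll Hypaque, hypotonic lysis; >98% viable) with 0.5 mg/mL ferricytochrome c and 1 mM Ca2+, 37 °C 2 min, compound 5 min; CB 1 μg/mL 3 min, then 100 nM FMLP 10 min; SOD-inhibitable cytochrome c reduction followed continuously at 550 nm with stirring; mean ± S.E.M., n = 3–4; top concentration 30 μM.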

[5] = test system: Neutrophil; test: Inhibition of fMLP/CB-activated human neutrophil degranulation assessed as inhibition of elastase release at 30 uM using MeO-Suc-Ala-Ala-Pro-Val-p-nitroanilide as a substrate after 5 mins relative to control; assay type: functional
Outline: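 Isolated human neutrophils (dextran sedimentation, Ficoll Hypaque, hypotonic erythrocyte lysis; >98% viable by trypan blue) at 5×10^5/mL in Ca2+-free HBSS pH 7.4 with 100 μM MeO-Suc-Ala-Ala-Pro-Val-p-nitroanilide. Equilibrated 37 °C 2 min, compound 5 min, then activated with 100 nM fMLP plus 0.5 μg/mL CB. A405 monitored continuously. Expressed as % of initial elastase release rate in drug-free fMLP/CB control; mean ± S.E.M., n = 3–4.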

[6] = test system: HCT-8; test: Cytotoxicity against human HCT8 cells assessed as growth inhibition after 3 days by sulforhodamine B assay; assay type: functional, cell-based
[7] = test system: Neutrophil; test: Inhibition of fMLP/CB-stimulated superoxide anion generation in human neutrophils at 30 uM relative to control; assay type: functional
Outline: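 Neutrophils isolated by dextran sedimentation, Ficoll Hypaque and hypotonic lysis, kept in Ca2+-free HBSS pH 7.4 at 4 °C. Given 0.5 mg/mL ferricytochrome c and 1 mM Ca2+, equilibrated 37 °C 2 min, compound 5 min. CB 1 μg/mL for 3 min, then 100 nM fMLP for 10 min. SOD-inhibitable ferricytochrome c reduction followed at 550 nm with stirring; mean ± S.E.M., n = 3–4.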

[8] = test system: Neutrophil; test: Inhibition of fMLP/CB-activated human neutrophil degranulation assessed as inhibition of elastase release using MeO-Suc-Ala-Ala-Pro-Val-p-nitroanilide as a substrate after 5 mins; assay type: functional, cell-based
Outline: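 Neutrophils from dextran sedimentation, Ficoll Hypaque centrifugation and hypotonic erythrocyte lysis (>98% viable by trypan blue), held in Ca2+-free HBSS pH 7.4 at 4 °C; 5×10^5/mL cells with 100 μM substrate equilibrated 37 °C 2 min, compound 5 min, then 100 nM FMLP plus 0.5 μg/mL CB; A405 monitored continuously; expressed as % of initial rate in drug-free activated control; mean ± S.E.M., n = 3–4; top concentration 30 μM.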

| Structure (SMILES) | growth inhibition (GI) [1] | growth inhibition (GI) [2] | growth inhibition (GI) [3] | pIC50 [4] | inhibition at 30 µM [5] | growth inhibition (GI) [6] | inhibition at 30 µM [7] | pIC50 [8] | GI50 ([2]; DU-145, 72 h) | GI50 ([3]; 72 h) |
| --- | --- | --- | --- | --- | --- | --- | --- | --- | --- | --- |
| CCCCOC(=O)[C@H]1O[C@@H](O[C@H]2CC[C@]3(C)[C@H]4CC=C5[C@@H]6CC(C)(C)CC[C@]6(C(=O)O[C@@H]6O[C@H](CO)[C@@H](O)[C@H](O)[C@H]6O)CC[C@@]5(C)[C@]4(C)CC[C@H]3C2(C)C)[C@H](O[C@@H]2OC[C@@H](O)[C@H](O)[C@H]2O)[C@@H](O)[C@@H]1O | inactive | inactive | inactive | 4.67 | 20% | inactive | – | – | – | – |
| CC1(C)CC[C@]2(C(=O)O[C@@H]3O[C@H](CO)[C@@H](O)[C@H](O)[C@H]3O)CC[C@]3(C)C(=CC[C@@H]4[C@@]5(C)CC[C@H](O[C@@H]6O[C@H](C(=O)O)[C@@H](O[C@@H]7O[C@@H](CO)[C@H](O)[C@H]7O)[C@H](O)[C@H]6O)C(C)(C)[C@@H]5CC[C@]43C)[C@@H]2C1 | inactive | inactive | inactive | – | 27.6% | inactive | 14.6% | – | – | – |
| COC(=O)[C@H]1O[C@@H](O[C@H]2CC[C@]3(C)[C@H]4CC=C5[C@@H]6CC(C)(C)CC[C@]6(C(=O)O[C@@H]6O[C@H](CO)[C@@H](O)[C@H](O)[C@H]6O)CC[C@@]5(C)[C@]4(C)CC[C@H]3C2(C)C)[C@H](O)[C@@H](O)[C@@H]1O[C@@H]1O[C@@H](CO)[C@H](O)[C@H]1O | inactive | inactive | inactive | 4.71 | 27.5% | inactive | – | – | – | – |
| CC(C)(O)[C@@H]1CC[C@@](C)([C@H]2CC[C@]3(C)[C@@H]2[C@H](O)C[C@@H]2[C@@]4(C)CC[C@H](O)C(C)(C)[C@@H]4[C@@H](O[C@@H]4O[C@H](CO)[C@@H](O)[C@H](O)[C@H]4O[C@@H]4O[C@H](CO)[C@@H](O)[C@H](O)[C@H]4O)C[C@]23C)O1 | inactive | inactive | inactive | – | -4.95% | inactive | 7.4% | – | – | – |
| CC1(C)CC[C@]2(C(=O)O[C@@H]3O[C@H](CO)[C@@H](O)[C@H](O)[C@H]3O)CC[C@]3(C)C(=CC[C@@H]4[C@@]5(C)CC[C@H](O)C(C)(C)[C@@H]5CC[C@]43C)[C@@H]2C1 | inactive | inactive | inactive | – | – | inactive | 43.6% | 5.02 | – | – |
| CC(C)=CC/C=C(\C)[C@H]1CC[C@]2(C)[C@@H]1[C@H](O)C[C@@H]1[C@@]3(C)CC[C@H](O[C@@H]4O[C@H](CO)[C@@H](O)[C@H](O)[C@H]4O[C@@H]4O[C@H](CO)[C@@H](O)[C@H](O)[C@H]4O)C(C)(C)[C@@H]3CC[C@]12C | inactive | inactive | inactive | – | – | inactive | – | – | – | – |
| CC(C)=CCC[C@@](C)(O)[C@H]1CC[C@]2(C)[C@@H]1[C@H](O)C[C@@H]1[C@@]3(C)CC[C@H](O[C@@H]4O[C@H](CO)[C@@H](O)[C@H](O)[C@H]4O[C@@H]4O[C@H](CO)[C@@H](O)[C@H](O)[C@H]4O)C(C)(C)[C@@H]3CC[C@]12C | inactive | inactive | inactive | – | – | inactive | – | – | – | – |
| CC(C)=CCC[C@](C)(O)[C@H]1CC[C@]2(C)[C@@H]1[C@H](O)C[C@@H]1[C@@]3(C)CC[C@H](O[C@@H]4O[C@H](CO)[C@@H](O)[C@H](O)[C@H]4O[C@@H]4O[C@H](CO)[C@@H](O)[C@H](O)[C@H]4O)C(C)(C)[C@@H]3CC[C@]12C | inactive | inactive | inactive | – | – | inactive | – | – | – | – |
| CC(C)=CCC[C@](C)(O[C@@H]1O[C@H](CO[C@@H]2O[C@H](CO)[C@@H](O)[C@H](O)[C@H]2O)[C@@H](O)[C@H](O)[C@H]1O)[C@H]1CC[C@]2(C)[C@@H]1[C@H](O)C[C@@H]1[C@@]3(C)CC[C@H](O[C@@H]4O[C@H](CO)[C@@H](O)[C@H](O)[C@H]4O[C@@H]4O[C@H](CO)[C@@H](O)[C@H](O)[C@H]4O)C(C)(C)[C@@H]3CC[C@]12C [GINSENOSIDE RB1] | inactive | inactive | inactive | – | 7.36% | inactive | 10.8% | – | – | – |
| CC(C)=CCC[C@](C)(O[C@@H]1O[C@H](CO)[C@@H](O)[C@H](O)[C@H]1O)[C@H]1CC[C@]2(C)[C@@H]1[C@H](O)C[C@@H]1[C@@]3(C)CC[C@H](O[C@@H]4O[C@H](CO)[C@@H](O)[C@H](O)[C@H]4O[C@@H]4O[C@H](CO)[C@@H](O)[C@H](O)[C@H]4O)C(C)(C)[C@@H]3CC[C@]12C [GINSENOSIDE RD] | inactive | inactive | inactive | – | 2.88% | inactive | -3.54% | – | – | – |
| CC(C)=CCC[C@](C)(O)[C@H]1CC[C@]2(C)[C@@H]1[C@H](O)C[C@@H]1[C@@]3(C)CC[C@H](O)C(C)(C)[C@@H]3[C@@H](O[C@@H]3O[C@H](CO)[C@@H](O)[C@H](O)[C@H]3O[C@@H]3O[C@H](CO)[C@@H](O)[C@H](O)[C@H]3O)C[C@]12C [GINSENOSIDE RF] | inactive | inactive | inactive | – | 29.5% | inactive | 8.94% | – | – | – |
| CC(C)=CCC[C@](C)(O[C@@H]1O[C@H](CO)[C@@H](O)[C@H](O)[C@H]1O)[C@H]1CC[C@]2(C)[C@@H]1[C@H](O)C[C@@H]1[C@@]3(C)CC[C@H](O)C(C)(C)[C@@H]3[C@@H](O[C@@H]3O[C@H](CO)[C@@H](O)[C@H](O)[C@H]3O)C[C@]12C [GINSENOSIDE RG1] | inactive | inactive | inactive | – | 19% | inactive | 14.1% | – | – | – |
| C/C(=C/CC[C@](C)(O)[C@H]1CC[C@]2(C)[C@@H]1[C@H](O)C[C@@H]1[C@@]3(C)CC[C@H](O)C(C)(C)[C@@H]3[C@@H](O[C@@H]3O[C@H](CO)[C@@H](O)[C@H](O)[C@H]3O[C@@H]3O[C@H](CO)[C@@H](O)[C@H](O)[C@H]3O)C[C@]12C)CO [PANAJAPONOL A] | Active | – | – | – | 42% | Active | 20.3% | – | 7.3 µg/mL (≈ 8.93 µM) | 6.3 µg/mL (≈ 7.71 µM) |
| CC[C@H](CC[C@@H](C)[C@H]1CC[C@H]2[C@@H]3CC=C4C[C@@H](O[C@@H]5O[C@H](CO)[C@@H](O)[C@H](O)[C@H]5O)CC[C@]4(C)[C@H]3CC[C@]12C)C(C)C [SITOGLUSIDE] | inactive | inactive | inactive | – | 21.7% | inactive | 7.45% | – | – | – |
| CC1(C)CC[C@]2(C(=O)O[C@@H]3O[C@H](CO)[C@@H](O)[C@H](O)[C@H]3O)CC[C@]3(C)C(=CC[C@@H]4[C@@]5(C)CC[C@H](O[C@@H]6O[C@H](C(=O)O)[C@@H](O[C@H]7O[C@@H](CO)[C@H](O)[C@H]7O)[C@H](O[C@@H]7O[C@H](CO)[C@@H](O)[C@H](O)[C@H]7O)[C@H]6O)C(C)(C)[C@@H]5CC[C@]43C)[C@@H]2C1 [STIPULEANOSIDE R2] | inactive | inactive | inactive | – | 23.7% | inactive | 0.78% | – | – | – |
